Activity calls are given as the source filed them. The rule behind the calls is not given here.
Columns and labels:
hERG (KCNH2) = hERG (KCNH2) (Homo sapiens, UniProt Q12809); experiment: Inhibition of human ERG expressed in HEK-293 cells assessed as K+-selective outward current at 3 uM at -80 mV holding potential after 5 mins by voltage patch-clamp method; format: cell-based, HEK293; conditions: HEK-293 cells expressing human ERG
[1] = biological target: Voltage-gated inwardly rectifying potassium channel KCNH2 (Homo sapiens, UniProt Q12809); experiment: Displacement of [3H]-astemizole from human ERG expressed in HEK293 cells after 1 hr by scintillation counting analysis; format: cell-based
Cavia porcellus [2] = experiment: Cardiotoxicity in iv dosed anesthetized-Hartley guinea pig assessed as prolongation of corrected QT interval by electrocardiographic analysis; format: toxicity, organism-based; conditions: in vivo
In short: (§1)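 Anesthetized guinea pigs received cumulative i.v. doses of 0.1, 0.3, 1, 3 and 10 mg/kg, each as a 5 min infusion at 0, 20, 40, 60 and 80 min. QTc was recorded at each time point as percent change from each animal's baseline. Mean ± SEM, n = 3.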

Cavia porcellus [3] = experiment: Cardiotoxicity in anesthetized-Hartley guinea pig assessed as prolongation of corrected QT interval up to cumulative dose of 10 mg/kg, iv by electrocardiographic analysis; format: toxicity, organism-based; parameters: dose 10 mg/kg, route intravenous; conditions: in vivo; in short: as §1
Cavia porcellus [4] = experiment: Cardiotoxicity in anesthetized Hartley guinea pig assessed as prolongation of corrected QT interval up to cumulative dose of 10 mg/kg, iv by electrocardiographic analysis; format: toxicity, organism-based; parameters: dose 10 mg/kg, route intravenous; conditions: in vivo; in short: as §1
[5] = Plasma concentration in Hartley guinea pig up to cumulative dose of 10 mg/kg, iv by LC-MS-MS analysis; format: ADME, organism-based, Cavia porcellus; parameters: dose 10 mg/kg, route intravenous; conditions: in vivo
In short: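 Plasma drug level was taken from the anesthetized guinea pig QTc study. Dosing was cumulative i.v. (0.1, 0.3, 1, 3, 10 mg/kg), each dose a 5 min infusion at 20 min intervals, up to 10 mg/kg.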

[6] = AUC (last) in monkey at 7.2 mg/kg, po by LC-MS-MS analysis; format: ADME, organism-based, Macaca mulatta; parameters: time 0 - last, dose 7.2 mg/kg, route oral; conditions: rhesus monkey, plasma
[7] = Cmax in monkey at 7.2 mg/kg, po by LC-MS-MS analysis; format: ADME, organism-based, Macaca mulatta; parameters: dose 7.2 mg/kg, route oral; conditions: rhesus monkey, in vivo
[8] = Oral bioavailability in rat at 10 mg/kg by LC-MS-MS analysis; format: ADME, organism-based; conditions: in vivo
[9] = Oral bioavailability in mouse at 10 mg/kg by LC-MS-MS analysis; format: ADME, organism-based; conditions: in vivo
[10] = biological target: C-C chemokine receptor type 2 (Mus musculus, UniProt P51683); experiment: Binding affinity to mouse CCR2
[11] = Cmax in rat at 10 mg/kg, po by LC-MS-MS analysis; format: ADME, organism-based; parameters: dose 10 mg/kg, route oral; conditions: in vivo
[12] = biological target: C-C chemokine receptor type 5 (Homo sapiens) (UniProt P51681); experiment: Binding affinity against CCR5 at 25 uM
Canis familiaris [13] = experiment: Cardiotoxicity in anesthetized dog assessed as effect on ECG morphology up to 10 mg/kg, iv; format: toxicity, organism-based, Canis lupus familiaris; parameters: dose 10 mg/kg, route intravenous; conditions: in vivo
[14] = AUC (last) in dog at 6.7 mg/kg, po by LC-MS-MS analysis; format: ADME, organism-based, Canis lupus familiaris; parameters: time 0 - last, dose 6.7 mg/kg, route oral; conditions: plasma
In short: (§2)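 Single oral dose of 6.7 mg/kg given to dogs as a suspension/solution in 0.5% methocel vehicle. AUC was taken to the last sampled time point.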

[15] = biological target: T1, CX3C chemokine receptor 1 (Homo sapiens) (UniProt P49238); experiment: Binding affinity against CX3CR1 at 25 uM
T1 sequence (whole entry): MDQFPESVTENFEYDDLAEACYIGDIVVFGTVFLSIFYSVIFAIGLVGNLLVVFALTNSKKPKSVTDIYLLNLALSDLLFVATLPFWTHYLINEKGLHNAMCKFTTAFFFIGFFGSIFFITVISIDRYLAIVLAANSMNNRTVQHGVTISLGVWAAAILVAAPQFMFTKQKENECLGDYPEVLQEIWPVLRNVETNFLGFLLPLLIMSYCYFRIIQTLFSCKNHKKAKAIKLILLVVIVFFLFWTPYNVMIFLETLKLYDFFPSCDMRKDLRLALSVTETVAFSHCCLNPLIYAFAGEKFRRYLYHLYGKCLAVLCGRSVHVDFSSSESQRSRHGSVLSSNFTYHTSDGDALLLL

[16] = biological target: T2, C-X-C chemokine receptor type 1 (Homo sapiens) (UniProt P25024); experiment: Binding affinity against CXCR1 at 25 uM
T2 sequence (whole entry): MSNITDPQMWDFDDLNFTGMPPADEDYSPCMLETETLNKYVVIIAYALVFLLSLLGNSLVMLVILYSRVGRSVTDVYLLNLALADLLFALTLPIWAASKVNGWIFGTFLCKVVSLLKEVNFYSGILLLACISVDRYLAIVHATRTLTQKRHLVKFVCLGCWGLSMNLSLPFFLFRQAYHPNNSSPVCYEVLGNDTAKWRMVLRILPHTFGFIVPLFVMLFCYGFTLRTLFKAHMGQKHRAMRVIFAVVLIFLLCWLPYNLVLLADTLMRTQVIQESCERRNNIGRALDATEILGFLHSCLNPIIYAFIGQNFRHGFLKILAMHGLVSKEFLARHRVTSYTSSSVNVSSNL

Canis familiaris [17] = experiment: Toxicity in anesthetized dog assessed as effect on cardiohemodynamic parameters up to 10 mg/kg, iv; format: organism-based, Canis lupus familiaris; parameters: dose 10 mg/kg, route intravenous; conditions: in vivo
[18] = Oral bioavailability in monkey at 7.2 mg/kg by LC-MS-MS analysis; format: ADME, organism-based, Macaca mulatta; conditions: rhesus monkey, in vivo
[19] = AUC (last) in mouse at 10 mg/kg, po by LC-MS-MS analysis; format: ADME, organism-based; parameters: time 0 - last, dose 10 mg/kg, route oral; conditions: plasma
[20] = biological target: C-X-C chemokine receptor type 4 (Homo sapiens) (UniProt P61073); experiment: Binding affinity against CXCR4 at 25 uM
Mus musculus [21] = experiment: Inhibition of thioglycollate-induced peritonitis in po dosed human CCR2 knock-in/murine CCR2 knockout mouse assessed as inhibition of leukocytes, monocytes/macrophages and T-lymphocytes influx in to peritoneal cavity administered as bid; format: functional
[22] = AUC (last) in rat at 10 mg/kg, po by LC-MS-MS analysis; format: ADME, organism-based; parameters: time 0 - last, dose 10 mg/kg, route oral; conditions: plasma
[23] = biological target: T3, C-C chemokine receptor type 1 (Homo sapiens) (UniProt P32246); experiment: Binding affinity against CCR1 at 25 uM
T3 sequence (whole entry): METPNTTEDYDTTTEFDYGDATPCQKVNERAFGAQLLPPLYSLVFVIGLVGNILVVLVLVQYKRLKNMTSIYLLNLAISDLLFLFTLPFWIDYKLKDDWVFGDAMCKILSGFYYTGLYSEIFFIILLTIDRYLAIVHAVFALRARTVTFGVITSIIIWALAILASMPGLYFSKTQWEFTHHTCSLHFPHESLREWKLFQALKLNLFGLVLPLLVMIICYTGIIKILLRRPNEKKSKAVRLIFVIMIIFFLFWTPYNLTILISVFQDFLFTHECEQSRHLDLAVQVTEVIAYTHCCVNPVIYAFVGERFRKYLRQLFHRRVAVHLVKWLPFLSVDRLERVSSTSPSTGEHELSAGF

[24] = biological target: T4, C-C chemokine receptor type 4 (Homo sapiens) (UniProt P51679); experiment: Binding affinity against CCR4 at 25 uM
T4 sequence (whole entry): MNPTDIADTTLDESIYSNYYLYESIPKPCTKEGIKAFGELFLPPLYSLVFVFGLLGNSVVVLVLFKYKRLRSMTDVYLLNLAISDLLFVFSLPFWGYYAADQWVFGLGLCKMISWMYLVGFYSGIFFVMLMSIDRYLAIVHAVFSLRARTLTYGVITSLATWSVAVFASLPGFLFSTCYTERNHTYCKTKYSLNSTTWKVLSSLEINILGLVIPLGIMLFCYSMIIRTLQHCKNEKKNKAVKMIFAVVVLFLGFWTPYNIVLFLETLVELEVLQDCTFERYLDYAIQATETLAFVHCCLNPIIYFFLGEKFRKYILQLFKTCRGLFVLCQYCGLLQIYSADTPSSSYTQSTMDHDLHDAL

[25] = biological target: T5, C-C chemokine receptor type 3 (Homo sapiens) (UniProt P51677); experiment: Binding affinity against CCR3 at 25 uM
T5 sequence (whole entry): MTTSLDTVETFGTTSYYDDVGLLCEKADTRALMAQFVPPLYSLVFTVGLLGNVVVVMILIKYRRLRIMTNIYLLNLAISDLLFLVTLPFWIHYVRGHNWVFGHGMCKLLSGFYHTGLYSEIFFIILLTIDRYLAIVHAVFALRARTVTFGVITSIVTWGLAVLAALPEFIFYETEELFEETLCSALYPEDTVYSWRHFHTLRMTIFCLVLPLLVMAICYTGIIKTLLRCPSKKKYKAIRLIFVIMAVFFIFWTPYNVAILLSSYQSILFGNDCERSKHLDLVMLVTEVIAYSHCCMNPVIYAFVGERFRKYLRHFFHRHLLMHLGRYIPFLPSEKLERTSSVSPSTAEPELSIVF

Mus musculus [26] = experiment: Antiasthamatic activity in ovalbumin-sensitized mouse model assessed as inhibition of airway eosinophil infiltration at 10 mg/kg, po bid; format: functional
[27] = Cmax in dog at 6.7 mg/kg, po by LC-MS-MS analysis; format: ADME, organism-based, Canis lupus familiaris; parameters: dose 6.7 mg/kg, route oral; conditions: in vivo; in short: as §2
Canis familiaris [28] = experiment: Toxicity in anesthetized dog assessed as effect on electrophysiological parameters up to 10 mg/kg, iv; format: organism-based, Canis lupus familiaris; parameters: dose 10 mg/kg, route intravenous; conditions: in vivo
[29] = Cmax in mouse at 10 mg/kg, po by LC-MS-MS analysis; format: ADME, organism-based; parameters: dose 10 mg/kg, route oral; conditions: in vivo
Canis familiaris [30] = experiment: Toxicity in anesthetized dog assessed as effect on functional respiratory parameters up to 10 mg/kg, iv; format: organism-based, Canis lupus familiaris; parameters: dose 10 mg/kg, route intravenous; conditions: in vivo
[31] = biological target: T6, C-X-C chemokine receptor type 2 (Homo sapiens) (UniProt P25025); experiment: Binding affinity against CXCR2 at 25 uM
T6 sequence (whole entry): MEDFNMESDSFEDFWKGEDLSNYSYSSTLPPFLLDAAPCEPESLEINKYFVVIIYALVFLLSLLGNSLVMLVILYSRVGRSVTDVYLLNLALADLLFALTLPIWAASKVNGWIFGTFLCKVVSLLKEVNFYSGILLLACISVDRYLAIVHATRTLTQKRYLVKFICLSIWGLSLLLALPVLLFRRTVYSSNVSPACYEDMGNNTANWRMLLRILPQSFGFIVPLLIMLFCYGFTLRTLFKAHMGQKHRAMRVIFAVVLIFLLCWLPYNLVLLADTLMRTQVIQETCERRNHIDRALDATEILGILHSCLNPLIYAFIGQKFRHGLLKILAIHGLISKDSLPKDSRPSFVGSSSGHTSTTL

[32] = Oral bioavailability in dog at 6.7 mg/kg by LC-MS-MS analysis; format: ADME, organism-based, Canis lupus familiaris; conditions: in vivo; in short: as §2

Chain of Voltage-gated inwardly rectifying potassium channel KCNH2 (Q12809 whole entry): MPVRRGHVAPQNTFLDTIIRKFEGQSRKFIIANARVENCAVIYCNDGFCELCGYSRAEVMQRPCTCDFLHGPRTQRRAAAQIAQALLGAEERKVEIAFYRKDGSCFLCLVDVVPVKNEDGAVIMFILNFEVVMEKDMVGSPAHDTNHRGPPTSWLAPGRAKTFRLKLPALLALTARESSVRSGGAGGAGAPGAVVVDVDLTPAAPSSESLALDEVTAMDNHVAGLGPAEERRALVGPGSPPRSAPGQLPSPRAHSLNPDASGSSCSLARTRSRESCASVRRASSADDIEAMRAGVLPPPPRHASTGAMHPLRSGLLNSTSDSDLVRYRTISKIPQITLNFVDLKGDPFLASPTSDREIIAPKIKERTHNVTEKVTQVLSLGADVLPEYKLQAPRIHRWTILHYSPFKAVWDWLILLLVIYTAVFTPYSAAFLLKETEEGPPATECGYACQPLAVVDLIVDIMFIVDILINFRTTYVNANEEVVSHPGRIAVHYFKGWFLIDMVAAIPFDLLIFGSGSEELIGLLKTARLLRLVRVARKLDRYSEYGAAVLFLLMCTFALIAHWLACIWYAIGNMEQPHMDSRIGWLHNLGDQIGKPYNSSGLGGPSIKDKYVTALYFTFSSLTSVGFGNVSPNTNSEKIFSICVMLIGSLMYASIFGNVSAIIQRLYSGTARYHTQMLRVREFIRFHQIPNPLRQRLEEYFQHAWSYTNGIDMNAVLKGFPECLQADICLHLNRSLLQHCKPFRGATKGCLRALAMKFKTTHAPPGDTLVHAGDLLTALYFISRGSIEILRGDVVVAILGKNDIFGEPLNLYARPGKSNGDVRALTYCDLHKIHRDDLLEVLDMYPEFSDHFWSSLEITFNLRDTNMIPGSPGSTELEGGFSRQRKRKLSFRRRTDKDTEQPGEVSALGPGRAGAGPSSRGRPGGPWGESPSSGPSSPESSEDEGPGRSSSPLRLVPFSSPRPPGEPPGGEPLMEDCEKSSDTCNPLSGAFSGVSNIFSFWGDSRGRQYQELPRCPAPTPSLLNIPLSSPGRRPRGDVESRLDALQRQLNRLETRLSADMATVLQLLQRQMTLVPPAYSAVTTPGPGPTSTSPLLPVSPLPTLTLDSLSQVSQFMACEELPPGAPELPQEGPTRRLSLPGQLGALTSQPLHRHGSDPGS
Chain of hERG (KCNH2) (Q12809 whole entry): as above
Chain of C-C chemokine receptor type 2 (P51683 whole entry): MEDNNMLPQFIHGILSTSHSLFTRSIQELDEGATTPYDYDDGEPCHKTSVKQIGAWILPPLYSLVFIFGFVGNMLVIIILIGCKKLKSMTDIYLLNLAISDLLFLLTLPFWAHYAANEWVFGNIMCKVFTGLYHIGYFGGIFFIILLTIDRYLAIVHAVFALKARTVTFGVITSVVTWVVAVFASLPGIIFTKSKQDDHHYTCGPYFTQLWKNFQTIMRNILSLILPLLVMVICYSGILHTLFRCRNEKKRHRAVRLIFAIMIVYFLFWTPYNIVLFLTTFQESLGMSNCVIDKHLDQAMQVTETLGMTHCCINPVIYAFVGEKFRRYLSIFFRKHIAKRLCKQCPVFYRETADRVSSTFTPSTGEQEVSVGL
Chain of C-C chemokine receptor type 5 (Homo sapiens) (P51681 whole entry, looked up): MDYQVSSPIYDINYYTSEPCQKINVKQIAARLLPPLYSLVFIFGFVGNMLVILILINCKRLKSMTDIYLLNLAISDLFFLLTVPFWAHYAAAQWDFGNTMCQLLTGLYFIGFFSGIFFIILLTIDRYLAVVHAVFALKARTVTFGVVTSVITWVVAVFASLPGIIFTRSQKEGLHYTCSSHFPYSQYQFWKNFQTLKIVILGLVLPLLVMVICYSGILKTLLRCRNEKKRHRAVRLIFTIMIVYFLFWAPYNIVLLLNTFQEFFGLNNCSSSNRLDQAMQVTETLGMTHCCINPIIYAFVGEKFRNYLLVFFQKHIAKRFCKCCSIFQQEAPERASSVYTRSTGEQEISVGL
Chain of C-X-C chemokine receptor type 4 (Homo sapiens) (P61073 whole entry): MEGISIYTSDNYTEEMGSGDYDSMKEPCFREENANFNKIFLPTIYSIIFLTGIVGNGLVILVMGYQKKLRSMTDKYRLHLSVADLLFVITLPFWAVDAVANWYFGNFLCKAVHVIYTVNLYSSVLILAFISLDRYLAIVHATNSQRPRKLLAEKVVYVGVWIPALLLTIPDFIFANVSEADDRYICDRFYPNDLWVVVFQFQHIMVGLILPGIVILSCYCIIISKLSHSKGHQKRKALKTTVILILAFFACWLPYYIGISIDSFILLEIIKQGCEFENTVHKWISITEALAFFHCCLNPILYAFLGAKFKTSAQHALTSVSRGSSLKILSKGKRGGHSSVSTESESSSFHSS

COc1ccc([C@]2(O)CC[C@H](N3CC(NC(=O)CNC(=O)c4cccc(C(F)(F)F)c4)C3)CC2)nc1
inhibition at 5 min, 3 µM (hERG (KCNH2)): 30%
IC50 [1]: 25 µM

Cc1ccc([C@]2(O)CC[C@H](N3CC(NC(=O)CNC(=O)c4cccc(C(F)(F)F)c4)C3)CC2)cn1
Activity (Cavia porcellus [2]): Dose-dependent effect
Activity (Cavia porcellus [3]): 13%

Cc1cnc([C@]2(O)CC[C@H](N3CC(NC(=O)CNC(=O)c4cccc(C(F)(F)F)c4)C3)CC2)s1
Activity (Cavia porcellus [3]): 15%

CC(C)c1ncc([C@]2(O)CC[C@H](N3CC(NC(=O)CNC(=O)c4cccc(C(F)(F)F)c4)C3)CC2)s1
Activity (Cavia porcellus [4]): Non-toxic
inhibition at 5 min, 3 µM (hERG (KCNH2)): 35%
concentration [5]: 10 µM
IC50 [1]: > 50 µM

COc1ccc([C@]2(O)CC[C@H](N3CC(NC(=O)CNC(=O)c4cccc(C(F)(F)F)c4)C3)CC2)cn1
Activity (Cavia porcellus [2]): Dose-dependent effect
Activity (Cavia porcellus [3]): 6%

CC(C)Oc1ncc([C@]2(O)CC[C@H](N3CC(NC(=O)CNC(=O)c4cccc(C(F)(F)F)c4)C3)CC2)s1
Activity (Cavia porcellus [4]): Non-toxic
inhibition at 5 min, 3 µM (hERG (KCNH2)): 49%
concentration [5]: 3 µM
IC50 [1]: 28 µM

CSc1ncc([C@]2(O)CC[C@H](N3CC(NC(=O)CNC(=O)c4cccc(C(F)(F)F)c4)C3)CC2)s1
inhibition at 5 min, 3 µM (hERG (KCNH2)): 77%
IC50 [1]: 6 µM

O=C(CNC(=O)c1cccc(C(F)(F)F)c1)NC1CN([C@H]2CC[C@@](O)(c3cncs3)CC2)C1 [JNJ-41443532]
AUC(0-t) [6]: 3060 ng·h/mL
Cmax [7]: 740 ng/mL
bioavailability [8]: 15.3%
bioavailability [9]: 19%
Ki [10]: 9.6 µM
Cmax [11]: 100 ng/mL
inhibition [12]: inactive
Activity (Canis familiaris [13]): Non-toxic
AUC(0-t) [14]: 5890 ng·h/mL
inhibition [15]: inactive
inhibition [16]: inactive
Activity (Cavia porcellus [4]): Non-toxic
Activity (Canis familiaris [17]): Non-toxic
bioavailability [18]: 25.4%
AUC(0-t) [19]: 204 ng·h/mL
inhibition [20]: inactive
concentration [5]: 26 µM
ED50 (Mus musculus [21]): 3 mg/kg
inhibition (Mus musculus [21]): Dose-dependent effect
AUC(0-t) [22]: 416 ng·h/mL
inhibition [23]: inactive
inhibition [24]: inactive
inhibition [25]: inactive
inhibition in vivo at 10 mg/kg (Mus musculus [26]): 89%
Cmax [27]: 1620 ng/mL
Activity (Canis familiaris [28]): Non-toxic
Cmax [29]: 74 ng/mL
Activity (Canis familiaris [30]): Non-toxic
inhibition [31]: inactive
bioavailability [32]: 70.2%
